Experimental data taken from ChEMBL document CHEMBL1144504, “Antitumor studies. Part 1: design, synthesis, antitumor activity, and AutoDock study of 2-deoxo-2-phenyl-5-deazaflavins and 2-deoxo-2-phenylflavin-5-oxides as a new class of antitumor agents” (Bioorg Med Chem, 2007).

What was measured:
KB = assay: Growth inhibition of human KB cells by MTT assay; format: functional, cell-based
Summary of the method: (§1)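 5×10^3 cells per well seeded with compound added simultaneously, triplicate wells, 72 h at 37 °C in humidified 5% CO2. MTT (5 mg/mL stock in Ca/Mg-free PBS) added for a further 4 h at 37 °C. Formazan solubilized in 0.02 N HCl/50% DMF/20% SDS, OD570 read. Inhibition (%) = (1 − T/C) × 100 against mean control; IC50 taken from dose–response curve.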

CCRF-HSB-2 = assay: Growth inhibition of human CCRF-HSB-2 cells by MTT assay; format: functional, cell-based; summary of the method: as §1
NCI-H460 = assay: Growth inhibition of human NCI-H460 cells by MTT assay; format: functional, cell-based; summary of the method: as §1
HCT-116 = assay: Growth inhibition of human HCT116 cells by MTT assay; format: functional, cell-based; summary of the method: as §1
A-431 [1] = assay: Growth inhibition of human A431 cells by MTT assay; format: functional, cell-based; summary of the method: as §1
Mus musculus [2] = assay: Weight change in intratumorally dosed BALB/c nude mouse bearing human A431 cells at 25 mg/kg after 17 days; format: functional, A-431
Summary of the method: (§2)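 BALB/c nude mice bearing subcutaneous A431 tumors, dosed from the day tumors reach 100–300 mm3. Vehicle: 0.5% gum arabic suspension. Intratumoral schedule: days 1-5, 8-12, 15-19. Intraperitoneal and oral schedule: daily, days 1-10. Body weight change in g recorded at 17 days (it), 10 days (ip) or 18 days (po) after treatment.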

A-431 [3] = assay: Antitumor activity against human A431 xenograft in intratumorally dosed BALB/c nude mouse at 25 mg/kg after 17 days relative control; format: functional
Summary of the method: (§3)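 A431 implanted subcutaneously in BALB/c nude mice; dosing begins (day 1) when tumors reach 100–300 mm3. Compound suspended in 0.5% gum arabic. Intratumoral: five daily doses per week for 3 weeks (days 1-5, 8-12, 15-19). Intraperitoneal and oral: daily for 10 days (days 1-10). Tumor length a and width b measured 2–3 times weekly; volume = a×b²/2; T/C % = (Tn/T1)×100/(Cn/C1).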

Mus musculus [4] = assay: Weight change in human A431 xenografted BALB/c nude mouse at 100 mg/kg, ip after 10 days; format: functional; conditions: route intraperitoneal; summary of the method: as §2
A-431 [5] = assay: Antitumor activity against human A431 xenograft in BALB/c nude mouse at 100 mg/kg, ip after 10 days relative control; format: functional; conditions: route intraperitoneal; summary of the method: as §3
A-431 [6] = assay: Antitumor activity against human A431 xenograft in BALB/c nude mouse at 75 mg/kg, po after 18 days relative control; format: functional; summary of the method: as §3
Mus musculus [7] = assay: Weight change in human A431 xenografted BALB/c nude mouse at 150 mg/kg, po after 18 days; format: functional; summary of the method: as §2
Mus musculus [8] = assay: Weight change in human […] A431 xenografted BALB/c nude mouse at 75 mg/kg, po after 18 days; format: functional; summary of the method: as §2
A-431 [9] = assay: Antitumor activity against human A431 xenograft in BALB/c nude mouse at 150 mg/kg, po after 18 days relative control; format: functional; summary of the method: as §3
A-431 [10] = assay: Antitumor activity against human A431 xenograft in BALB/c nude mouse at 1 mg/kg, ip after 10 days relative control; format: functional; conditions: route intraperitoneal
Summary of the method: (§4)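 A431 cells implanted subcutaneously into BALB/c nude mice. Dosing began (day 1) once tumors reached 100–300 mm3, given ip as a suspension in 0.5% gum arabic, daily for days 1–10. Tumor length (a) and width (b) were measured 2–3 times weekly; volume = (a×b²)/2. T/C % = (Tn/T1)×100/(Cn/C1), read on day 10. Body weight change was given in g.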

A-431 [11] = assay: Antitumor activity against human A431 xenograft in BALB/c nude mouse at 1 mg/kg, po after 18 days relative control; format: functional
Summary of the method: (§5)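 Subcutaneous A431 xenografts in BALB/c nude mice were dosed orally once tumors reached 100–300 mm3 (day 1). Dosing was daily for days 1–10 as a suspension in 0.5% gum arabic. Volume = (a×b²)/2 from calipered length and width. Relative volume T/C % = (Tn/T1)×100/(Cn/C1) and body weight change (g) were assessed 18 days after treatment.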

Mus musculus [12] = assay: Weight change in human A431 xenografted BALB/c nude mouse at 1 mg/kg, po after 18 days; format: functional; summary of the method: as §5
Mus musculus [13] = assay: Weight change in intratumorally dosed BALB/c nude mouse bearing human A431 cells at 1 mg/kg after 17 days; format: functional, A-431
Summary of the method: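 A431 was transplanted subcutaneously into BALB/c nude mice. Intratumoral injections of a suspension in 0.5% gum arabic started when tumors reached 100–300 mm3. Injections were given five consecutive days per week for 3 weeks (days 1–5, 8–12, 15–19). Body weight change (g) was recorded on day 17.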

Mus musculus [14] = assay: Weight change in human A431 xenografted BALB/c nude mouse at 1 mg/kg, ip after 10 days; format: functional; conditions: route intraperitoneal; summary of the method: as §4

Structure (SMILES)	IC50 (KB) [nM]	IC50 (CCRF-HSB-2) [nM]	IC50 (NCI-H460) [nM]	IC50 (HCT-116) [nM]	other results
CCn1c2nc(-c3ccccc3)nc(=O)c-2cc2cc(C)ccc21	510	730	–	–	–
COc1ccc2cc3c(=O)nc(-c4ccccc4)nc-3[nH]c2c1	62700	24400	–	–	–
CC(C)n1c2nc(-c3ccccc3)nc(=O)c-2[n+]([O-])c2ccccc21	2180	980	6050	6580	–
Cc1ccc2c(c1)[n+]([O-])c1c(=O)nc(-c3ccccc3)nc-1n2C	1750	500	4390	3250	–
Cc1cccc2cc3c(=O)nc(-c4ccccc4)nc-3[nH]c12	> 350000	299000	–	–	–
COc1cc2c(c(OC)c1OC)[n+]([O-])c1c(=O)nc(-c3ccccc3)nc-1n2C	–	–	3720	3760	–
CCn1c2nc(-c3ccccc3)nc(=O)c-2cc2ccccc21	2620	1790	–	–	Activity (Mus musculus [2]): -1.6 g; Activity (A-431 [3]): 109%; IC50 (A-431 [1]): 760 nM
Cc1ccc2c(c1)cc1c(=O)nc(-c3ccccc3)nc-1n2C	1860	1490	2080	1680	IC50 (A-431 [1]): 2450 nM
Cc1cccc2c1n(C)c1nc(-c3ccccc3)nc(=O)c-1[n+]2[O-]	3280	1290	–	–	–
CCn1c2nc(-c3ccccc3)nc(=O)c-2[n+]([O-])c2cc(C)ccc21	2970	1710	–	–	–
O=c1nc(-c2ccccc2)nc2[nH]c3ccccc3cc1-2	5120	3830	–	–	IC50 (A-431 [1]): 3880 nM
COc1cccc2c1C(=O)c1c(O)c3c(c(O)c1C2=O)C[C@@](O)(C(=O)CO)C[C@@H]3O[C@H]1C[C@H](N)[C@H](O)[C@H](C)O1 [DOXORUBICIN]	–	–	–	–	IC50 (A-431 [1]): 50 nM
CN[C@@H]1C[C@H]2O[C@@](C)([C@@H]1OC)n1c3ccccc3c3c4c(c5c6ccccc6n2c5c31)C(=O)NC4 [STAUROSPORINE]	–	–	–	–	Activity (A-431 [10]): 84.9%; Activity (A-431 [11]): 72.9%; Activity (Mus musculus [12]): -2 g; Activity (Mus musculus [13]): -0.6 g; Activity (Mus musculus [14]): -1 g

Now from value to compound, other results behind:

IC50 (KB) [nM]	IC50 (CCRF-HSB-2) [nM]	IC50 (NCI-H460) [nM]	IC50 (HCT-116) [nM]	Structure (SMILES)	other results
3980	700	–	–	Cc1cccc2cc3c(=O)nc(-c4ccccc4)nc-3n(C)c12	–
500	1230	3100	2910	COc1ccc2c(c1)cc1c(=O)nc(-c3ccccc3)nc-1n2C	–
5040	2140	–	–	COc1ccc2cc3c(=O)nc(-c4ccccc4)nc-3n(C)c2c1	–
2380	960	–	–	CCn1c2nc(-c3ccccc3)nc(=O)c-2[n+]([O-])c2ccccc21	–
1080	970	2720	1800	Cn1c2nc(-c3ccccc3)nc(=O)c-2[n+]([O-])c2ccccc21	IC50 (A-431 [1]): 1310 nM
–	–	1330	720	COc1ccc2c(c1)[n+]([O-])c1c(=O)nc(-c3ccccc3)nc-1n2C	–
2330	11800	2230	2110	Cn1c2nc(-c3ccccc3)nc(=O)c-2cc2ccccc21	Activity (Mus musculus [4]): -1.7 g; Activity (A-431 [5]): 53.4%; Activity (Mus musculus [2]): 0.1 g; Activity (A-431 [6]): 97.6%; Activity (A-431 [3]): 57.2%; Activity (Mus musculus [7]): -0.4 g; Activity (Mus musculus [8]): -0.9 g; IC50 (A-431 [1]): 1440 nM; Activity (A-431 [9]): 51.8%
700	150	–	–	Nc1ccn([C@@H]2O[C@H](CO)[C@@H](O)[C@@H]2O)c(=O)n1 [CYTARABINE]	–
